Published values collected from several papers.
Compare with care: the assays were run in different laboratories.
Cell line: L02
Read-out: cell growth or viability

Compound	test	setting	IC50 [µM]
COc1cc(C2Oc3cc([C@H]4Oc5cc(O)cc(O)c5C(=O)[C@@H]4O)ccc3OC2CO)ccc1O (stereo partly shown)	CCK-8	72 h	> 300
COc1ccc(NC(=O)Nc2ccc(OCc3nccc(OC)c3OC)cc2)cc1	MTT	72 h	> 100
Cc1cc(Oc2ccc(NC(=O)c3sc(-c4ccccn4)nc3C)cc2)c2nncn2n1	MTT		> 50
Cc1c(OCC(F)(F)F)ccnc1COc1ccc(NC(=O)Nc2ccc(Cl)c(C(F)(F)F)c2)cc1	MTT	72 h	> 100
Oc1c(Br)cc(Br)c2cccnc12	MTT	48 h	> 100
Cc1cc(Oc2ccc(NC(=O)c3sc(-c4ccncc4)nc3C)cc2)n2ncnc2n1	MTT		> 50
COc1ccnc(-c2cc(OC)ccn2)c1	MTT	48 h	> 50
Cc1cc(Oc2ccc(NC(=O)c3cc(-c4cccs4)no3)cc2F)c2nncn2n1	MTT		> 50
Oc1c(I)cc(I)c2cccnc12	MTT	48 h	71
COCCCOc1ccnc(COc2ccc(NC(=O)Nc3ccc(Cl)cc3)cc2)c1C	MTT	72 h	> 100
